SMILES strings stand for the structures. Activity calls are given as the source filed them. No cut-off for these calls is given here.

For data set [1], the system named is RAW264.7. Nature of the data set: Induction of LPS-induced ATF-3 expression in mouse RAW264.7 cells preincubated for 2 hrs followed by LPS stimulation for 4 hrs by Western blot method. It is filed as functional, cell-based. The procedure, abridged:
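Cells were pretreated 2 h (0.1–10 μg/mL), then stimulated with LPS 1 μg/mL for 4 h. ATF-3 was detected by Western blot (8% SDS-PAGE, PVDF, ECL) and quantified by densitometry, normalized to β-actin, in arbitrary units. Blots are representative of three experiments.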
(In general: In western blotting, separated proteins are transferred to a membrane and probed.)

The subject of data set [2] is RAW264.7. Nature of the data set: Anti-inflammatory activity in mouse RAW264.7 cells assessed as reduction in LPS-induced IL-6 production preincubated for 2 hrs followed by LPS stimulation for 24 hrs by ELISA. It is filed as functional, cell-based. In short, it runs like this:
(§1)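 RAW 264.7 cells (DMEM, 10% heat-inactivated FBS, 37 °C, 5% CO2) pretreated 2 h with compound at 0.1, 1 or 10 μg/mL, then LPS 1 μg/mL for 24 h. TNF-α and IL-6 in the supernatant measured by sandwich ELISA. Dexamethasone 10 and 20 μM served as reference. Means ± SEM of quintuplicate replicates, one representative experiment.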
(In general: An ELISA detects its analyte on a solid surface through an enzyme-linked reagent.)

The subject of data set [3] is RAW264.7. Briefly: Cytotoxicity against mouse RAW264.7 cells assessed as reduction in cell viability up to 100 ug/ml after 24 hrs by MTT assay. The data set is classed as cell-based. The following applies: raw264.7, 24 h. In short, it runs like this:
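RAW 264.7 cells were seeded at 5 × 10^4 per well and exposed 24 h to 0.1, 1, 10, 50 and 100 μg/mL. MTT was then added in full DMEM for 4 h, formazan was dissolved in DMSO, and OD was read at 550 nm.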

The target of data set [4] is Transcription factor Jun (Homo sapiens) (UniProt P05412). Nature of the data set: Inhibition of AP-1 (unknown origin) activation expressed in LPS-stimulated mouse RAW264.7 cells preincubated for 2 hrs followed by LPS stimulation for 4 hrs by luciferase reporter gene assay. It is filed as cell-based. In short, it runs like this: (§2)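 Cells were plated at 5 × 10^5/mL and transiently cotransfected by lipofection with pGL3-NF-κB-Luc or pGL2-AP-1-Luc plus a normalization plasmid. After 24 h they were pretreated 2 h with the compound (0.1, 1, 10 μg/mL for NF-κB), then given LPS 1 μg/mL for 4 h. Cells were washed in cold PBS, and luciferase was read in the lysates.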
Sequence of Transcription factor Jun (Homo sapiens) (P05412 whole entry): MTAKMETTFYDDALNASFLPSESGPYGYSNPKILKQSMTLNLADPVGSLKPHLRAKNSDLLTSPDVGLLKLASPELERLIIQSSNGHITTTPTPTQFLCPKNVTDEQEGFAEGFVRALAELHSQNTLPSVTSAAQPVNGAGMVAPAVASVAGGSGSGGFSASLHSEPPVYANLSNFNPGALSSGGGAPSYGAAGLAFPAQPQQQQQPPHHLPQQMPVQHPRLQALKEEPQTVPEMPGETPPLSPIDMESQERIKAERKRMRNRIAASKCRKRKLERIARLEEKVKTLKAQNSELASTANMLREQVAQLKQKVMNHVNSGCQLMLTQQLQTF

The target of data set [5] is T1, NF-kappa-B inhibitor alpha (Mus musculus) (UniProt Q9Z1E3).
T1 sequence (whole entry): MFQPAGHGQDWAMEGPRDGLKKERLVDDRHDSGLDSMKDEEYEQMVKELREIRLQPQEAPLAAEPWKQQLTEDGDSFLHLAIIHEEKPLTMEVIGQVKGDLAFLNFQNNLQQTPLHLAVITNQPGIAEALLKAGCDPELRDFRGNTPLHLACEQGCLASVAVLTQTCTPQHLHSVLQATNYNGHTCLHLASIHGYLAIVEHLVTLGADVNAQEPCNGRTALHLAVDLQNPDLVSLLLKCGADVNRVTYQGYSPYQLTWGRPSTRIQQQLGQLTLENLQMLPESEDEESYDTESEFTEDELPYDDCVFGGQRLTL
Briefly: Inhibition of LPS-induced degradation of IkappaB-alpha in mouse RAW264.7 cells at 10 ug/ml preincubated for 2 hrs followed by LPS stimulation up to 45 mins by Western blot method. The data set is classed as cell-based. The procedure, abridged:
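Cells were pretreated 2 h with 10 μg/mL, then given LPS 1 μg/mL for varying times. IκBα was detected in lysates by Western blot with ECL, using β-actin as internal control. Results are representative of three experiments.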

Data set [6] relates to RAW264.7. Nature of the data set: Anti-inflammatory activity in mouse RAW264.7 cells assessed as reduction in LPS-induced NO production up to 10 ug/ml preincubated for 2 hrs followed by LPS stimulation for 24 hrs by Griess assay. The data set is classed as functional, cell-based. The procedure, abridged:
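RAW 264.7 cells were pretreated 2 h with 0.1–10 μg/mL, then given LPS 1 μg/mL for 24 h. Supernatant was mixed 1:1 with Griess reagent (sulfanilamide in 5% phosphoric acid plus α-naphthylamide) for 15 min at room temperature, and A550 was read. Nitrite served as the NO index. Dexamethasone 10 and 20 μM was the reference. Quintuplicates, mean ± SEM.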
On the technique in general: Griess reagent forms a coloured azo dye with nitrite.

For data set [7], the target named is Transcription factor p65 (Mus musculus) (UniProt Q04207). Nature of the data set: Inhibition of p65 nuclear translocation in LPS-stimulated mouse RAW264.7 cells preincubated for 2 hrs followed by LPS stimulation for 4 hrs by Western blot method. The procedure, abridged:
(§3)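 Pretreatment was 2 h (0.1, 1, 10 μg/mL), then LPS 1 μg/mL for 4 h. Cytosolic extracts came from a 1500g, 10 min, 4 °C spin and nuclear fractions from 13000g, 10 min, 4 °C. p65, c-Jun and c-Fos were detected by Western blot (8% SDS-PAGE, PVDF, ECL), with β-actin as reprobe control.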

The target of data set [8] is Proto-oncogene c-Fos (Mus musculus) (UniProt P01101). Briefly: Inhibition of LPS-induced nuclear translocation of AP-1 c-Fos component in mouse RAW264.7 cells up to 10 ug/ml preincubated for 2 hrs followed by LPS stimulation for 4 hrs by Western blot method.
Sequence of Proto-oncogene c-Fos (Mus musculus) (P01101 whole entry, looked up): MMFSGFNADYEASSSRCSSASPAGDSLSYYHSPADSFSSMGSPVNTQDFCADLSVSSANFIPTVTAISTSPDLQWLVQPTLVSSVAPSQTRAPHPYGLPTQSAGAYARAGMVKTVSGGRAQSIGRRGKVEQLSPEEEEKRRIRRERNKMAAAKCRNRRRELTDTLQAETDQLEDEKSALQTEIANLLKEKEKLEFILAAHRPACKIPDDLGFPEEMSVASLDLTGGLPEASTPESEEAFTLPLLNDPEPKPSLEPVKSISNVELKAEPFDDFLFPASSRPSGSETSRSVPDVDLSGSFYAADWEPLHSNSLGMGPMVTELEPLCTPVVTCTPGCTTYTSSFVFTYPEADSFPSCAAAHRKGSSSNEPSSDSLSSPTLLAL
The subject of data set [9] is RAW264.7. Briefly: Anti-inflammatory activity in mouse RAW264.7 cells transfected with ATF-3 shRNA assessed as reduction in LPS-induced TNFalpha production at 10 ug/ml preincubated for 2 hrs followed by LPS stimulation for 24 hrs by ELISA. The data set is classed as functional, cell-based. In short, it runs like this: (§4)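 Cells received compound at 10 μg/mL for 2 h, then LPS 1 μg/mL for 24 h. TNF-α and IL-6 in the medium were measured by ELISA and compared with control shRNA cells.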

Data set [10] addresses MAP kinase p38 (Mus musculus) (UniProt P47811+O08911+Q9WUI1+Q9Z1B7). Nature of the data set: Inhibition of LPS-induced MAPK p38 phosphorylation in mouse RAW264.7 cells up to 10 ug/ml preincubated for 2 hrs followed by LPS stimulation for 15 mins by Western blot method. It is filed as cell-based. In short, it runs like this:
(§5)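 RAW 264.7 cells were preincubated 2 h at 0.1, 1 or 10 μg/mL, then exposed to LPS 1 μg/mL for 15 min. Lysates were resolved on 8% SDS-PAGE, transferred to PVDF and probed for the phosphorylated MAP kinases. Detection was by ECL, with membranes reprobed for β-actin as loading control.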

Data set [11] has as its target Mitogen-activated protein kinase 1 and 3 (ERK2 and ERK1) (Mus musculus) (UniProt P63085+Q63844). Briefly: Inhibition of LPS-induced ERK1/2 phosphorylation in mouse RAW264.7 cells up to 10 ug/ml preincubated for 2 hrs followed by LPS stimulation for 15 mins by Western blot method. The data set is classed as cell-based. The procedure, abridged:
as §5

The species entered for a further data set is Homo sapiens. Nature of the data set: Inhibition of NF-kB (unknown origin) activation expressed in LPS-stimulated mouse RAW264.7 cells up to 10 ug/ml preincubated for 2 hrs followed by LPS stimulation for 4 hrs by luciferase reporter gene assay. The data set is classed as cell-based. In short, it runs like this: as §2
The test system of data set [12] is RAW264.7. Nature of the data set: Anti-inflammatory activity in mouse RAW264.7 cells assessed as reduction in LPS-induced TNFalpha production preincubated for 2 hrs followed by LPS stimulation for 24 hrs by ELISA. It is filed as functional, cell-based. In short, it runs like this:
as §1

For data set [13], the system named is RAW264.7. Nature of the data set: Anti-inflammatory activity in mouse RAW264.7 cells transfected with ATF-3 shRNA assessed as reduction in LPS-induced IL-6 production at 10 ug/ml preincubated for 2 hrs followed by LPS stimulation for 24 hrs by ELISA. It is filed as functional, cell-based. In short, it runs like this:
as §4

The target in data set [14] is Transcription factor Jun (Mus musculus) (UniProt P05627). Nature of the data set: Inhibition of LPS-induced nuclear translocation of AP-1 c-Jun component in mouse RAW264.7 cells up to 10 ug/ml preincubated for 2 hrs followed by LPS stimulation for 4 hrs by Western blot method. The data set is classed as cell-based. The procedure, abridged: as §3
Sequence of Transcription factor Jun (Mus musculus) (P05627 whole entry): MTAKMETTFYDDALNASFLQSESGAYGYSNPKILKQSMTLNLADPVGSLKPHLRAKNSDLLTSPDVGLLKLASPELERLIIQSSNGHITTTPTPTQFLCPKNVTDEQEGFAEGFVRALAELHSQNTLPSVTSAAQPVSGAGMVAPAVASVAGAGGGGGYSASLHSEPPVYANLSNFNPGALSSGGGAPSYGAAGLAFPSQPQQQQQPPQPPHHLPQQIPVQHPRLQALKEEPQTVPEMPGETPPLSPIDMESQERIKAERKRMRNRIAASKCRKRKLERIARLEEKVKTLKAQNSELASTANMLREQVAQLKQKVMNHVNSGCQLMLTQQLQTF
The species entered for the next data set is Mus musculus. Nature of the data set: Inhibition of LPS-induced JNK phosphorylation in mouse RAW264.7 cells up to 10 ug/ml preincubated for 2 hrs followed by LPS stimulation for 15 mins by Western blot method. The data set is classed as cell-based. In short, it runs like this:
as §5

Sequence of Transcription factor p65 (Mus musculus) (Q04207 whole entry): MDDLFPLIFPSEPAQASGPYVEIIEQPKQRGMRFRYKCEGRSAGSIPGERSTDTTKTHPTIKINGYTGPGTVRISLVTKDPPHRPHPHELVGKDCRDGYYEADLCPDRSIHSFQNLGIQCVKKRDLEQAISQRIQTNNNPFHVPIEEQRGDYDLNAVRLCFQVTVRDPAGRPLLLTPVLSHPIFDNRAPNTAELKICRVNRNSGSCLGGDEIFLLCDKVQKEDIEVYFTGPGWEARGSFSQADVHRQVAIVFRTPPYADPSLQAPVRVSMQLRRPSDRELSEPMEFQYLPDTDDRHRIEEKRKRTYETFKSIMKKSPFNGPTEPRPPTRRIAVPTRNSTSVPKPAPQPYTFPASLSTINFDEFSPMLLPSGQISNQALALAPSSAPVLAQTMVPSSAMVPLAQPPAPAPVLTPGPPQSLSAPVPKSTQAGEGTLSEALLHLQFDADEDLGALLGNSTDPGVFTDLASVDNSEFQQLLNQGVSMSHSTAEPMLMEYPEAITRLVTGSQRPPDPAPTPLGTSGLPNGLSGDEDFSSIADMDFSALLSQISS
Sequence of Mitogen-activated protein kinase 1 and 3 (ERK2 and ERK1) (Mus musculus) (P63085 whole entry, looked up): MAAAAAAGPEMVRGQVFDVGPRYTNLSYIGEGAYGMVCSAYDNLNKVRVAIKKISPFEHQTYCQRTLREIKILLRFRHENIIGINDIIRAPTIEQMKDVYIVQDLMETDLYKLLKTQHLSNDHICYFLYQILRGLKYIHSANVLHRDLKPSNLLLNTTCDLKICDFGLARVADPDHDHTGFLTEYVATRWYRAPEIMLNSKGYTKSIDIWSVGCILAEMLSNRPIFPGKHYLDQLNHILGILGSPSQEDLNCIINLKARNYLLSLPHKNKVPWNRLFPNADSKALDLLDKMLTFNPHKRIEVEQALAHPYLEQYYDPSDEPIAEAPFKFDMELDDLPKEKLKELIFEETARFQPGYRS
Sequence of Mitogen-activated protein kinase 1 and 3 (ERK2 and ERK1) (Mus musculus) (Q63844 whole entry, looked up): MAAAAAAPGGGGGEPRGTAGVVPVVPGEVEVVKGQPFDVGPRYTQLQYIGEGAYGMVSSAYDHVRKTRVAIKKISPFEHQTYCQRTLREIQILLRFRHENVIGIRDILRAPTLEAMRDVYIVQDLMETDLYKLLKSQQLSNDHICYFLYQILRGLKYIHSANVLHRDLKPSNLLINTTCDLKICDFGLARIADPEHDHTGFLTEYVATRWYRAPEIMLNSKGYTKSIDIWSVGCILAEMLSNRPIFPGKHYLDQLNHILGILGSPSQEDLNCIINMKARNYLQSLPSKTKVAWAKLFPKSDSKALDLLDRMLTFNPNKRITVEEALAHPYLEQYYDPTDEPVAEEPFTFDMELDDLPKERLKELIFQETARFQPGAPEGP

Take `NCCCOc1cccc(C(=O)O)c1N`: the result in the data set on RAW264.7 [1] was Active. Further, the Activity result in the data set on RAW264.7 [2] is “Dose-dependent effect”; in the data set on RAW264.7 [3] it was “Non-Toxic”; in the data set with RAW264.7 [12], “Dose-dependent effect”. The inhibition result in [4] and in data set [7] was “Dose-dependent effect” in each case. The inhibition result (in data set [5]; in data set [8]; in data set [11]; in the data set filed under Homo sapiens; in [14]; in the data set filed under Mus musculus) was “Active” in each case. For the same molecule, the outcome in the data set on RAW264.7 [6], in the data set on RAW264.7 [9] and in the data set with RAW264.7 [13] was inactive. Besides, in data set [10], the inhibition entry was “inactive”.

The values are drawn from ChEMBL document CHEMBL4004813, “Oscarellin, an Anthranilic Acid Derivative from a Philippine Sponge, Oscarella stillans, as an Inhibitor of Inflammatory Cytokines in Macrophages” (J Nat Prod, 2017).
